ChEMBL document CHEMBL2331267 (J Med Chem, 2013)

Key:
[1] = molecular target: T1, Acid ceramidase (Rattus norvegicus, UniProt Q6P7S1); assay: Inhibition of rat recombinant acid ceramidase expressed in human HEK293 cells using N-lauroylceramide as substrate incubated for 30 mins prior to substrate addition measured after 30 mins by LC/MS analysis
T1 sequence (Q6P7S1 whole entry): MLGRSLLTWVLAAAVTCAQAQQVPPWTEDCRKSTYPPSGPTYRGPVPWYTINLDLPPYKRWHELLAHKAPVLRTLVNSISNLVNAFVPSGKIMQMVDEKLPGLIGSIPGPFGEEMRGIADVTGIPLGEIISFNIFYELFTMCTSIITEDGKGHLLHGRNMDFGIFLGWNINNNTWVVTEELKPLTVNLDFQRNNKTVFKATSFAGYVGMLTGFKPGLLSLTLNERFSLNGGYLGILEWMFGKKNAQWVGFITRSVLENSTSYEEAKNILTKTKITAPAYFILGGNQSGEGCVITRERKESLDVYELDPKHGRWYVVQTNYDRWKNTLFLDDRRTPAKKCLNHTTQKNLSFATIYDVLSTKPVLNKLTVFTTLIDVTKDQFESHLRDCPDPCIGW
Method in brief: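 Rat AC from cell lysate: sucrose/Tris homogenate, 12000g pellet, freeze–thaw in PBS, 105000g supernatant. Enzyme (50 μg protein) preincubated 30 min, 37 °C, with inhibitor (final DMSO 1%) in pH 4.5 phosphate/citrate buffer with 0.1% NP-40, 150 mM NaCl, 3 mM DTT; 100 μM N-lauroylceramide, 30 min, 37 °C; lauric acid quantified by LC/MS against heptadecanoic acid standard.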

[2] = molecular target: T2, Acid ceramidase (Homo sapiens, UniProt Q13510); assay: Inhibition of acid ceramidase (unknown origin)
T2 sequence (Q13510 whole entry): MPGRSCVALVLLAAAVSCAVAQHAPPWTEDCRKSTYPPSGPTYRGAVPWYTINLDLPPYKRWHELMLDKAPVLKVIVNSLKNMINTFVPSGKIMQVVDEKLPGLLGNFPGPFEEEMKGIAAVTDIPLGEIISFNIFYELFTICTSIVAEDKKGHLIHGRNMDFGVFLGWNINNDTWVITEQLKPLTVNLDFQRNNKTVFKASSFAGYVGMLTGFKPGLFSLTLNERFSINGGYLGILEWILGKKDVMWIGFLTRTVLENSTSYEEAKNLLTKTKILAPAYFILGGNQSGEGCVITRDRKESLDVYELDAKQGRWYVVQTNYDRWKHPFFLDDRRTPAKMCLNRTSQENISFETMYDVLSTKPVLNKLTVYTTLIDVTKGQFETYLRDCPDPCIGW

[3] = Antiproliferative activity against human SW403 cells after 72 hrs by MTT assay; format: functional, cell-based; settings: SW-403, 72 h
Method in brief: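 SW403 cells exposed to compounds for 72 h; viability read by MTT reduction, n=4 per drug concentration; EC50 derived from concentration–response.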

[4] = Chemical stability of the compound in buffer at pH 4.5 after 30 mins by LC/MS analysis; format: physicochemical; settings: read-out: Stability
[5] = Chemical stability of the compound in DMSO-d6 solution after 120 mins by LC/MS analysis; format: physicochemical; settings: 2 h

SMILES	IC50 ([1]; read-out: IC50) [µM]	also measured
CCCCCCCCNC(=O)n1cc(F)c(=O)n(C(=O)OC)c1=O	0.004	
CCCCCCNC(=O)n1ccc(=O)[nH]c1=O		IC50 ([1]; hek293, read-out: IC50): 0.426 µM
CCCCCCCC/C=C\CCCCCCCC(=O)NCCO [OLEOYLETHANOLAMIDE]		Ki [2]: 500 µM
CCCCCCN(C)C(=O)n1ccc(=O)[nH]c1=O		IC50 ([1]; hek293): Not Active
CCCCCCNC(=O)n1cc(F)c(=O)n(CC2CC2)c1=O	0.061	
CCCCCCNC(=O)N1CCC(=O)NC1=O		IC50 ([1]; hek293): Not Active
CCCCCCNC(=O)n1cc(CC)c(=O)[nH]c1=O	0.733	
CCCCCCNC(=O)n1ccc(=O)n(C)c1=O	0.053	
CCCCCCNC(=O)n1cc(C#N)c(=O)[nH]c1=O		remaining at 0.5 h [4]: 22%; IC50 ([1]; hek293): ND(Unstable)
CCCCCCNC(=O)n1cc(F)c(=O)n(C(=O)OCC)c1=O	0.012	
CCCCCCNC(=O)n1cc(C(F)(F)F)c(=O)[nH]c1=O		IC50 ([1]; hek293, read-out: IC50): 0.012 µM
CCCCCCCCNC(=O)n1cc(F)c(=O)[nH]c1=O	0.046	
CCCCNC(=O)n1ccc(=O)[nH]c1=O	8.5	
CCCCCCNC(=O)n1cc(F)c(=O)[nH]c1=O [CARMOFUR]		IC50 ([1]; hek293, read-out: IC50): 0.029 µM
CCCCCCNC(=O)n1c(Cl)cc(=O)[nH]c1=O		Stability [5]: Unstable; IC50 ([1]; hek293): ND(Unstable)
CCCCCCNC(=O)n1c(C)c(C)c(=O)[nH]c1=O		Stability [5]: Unstable; IC50 ([1]; hek293): ND(Unstable)
CCCCCCNC(=O)n1cc(-c2ccccc2)c(=O)[nH]c1=O		EC50 [3]: 24 µM

Now from value to compound, other results behind:

IC50 ([1]; read-out: IC50) [µM]	SMILES	also measured
0.013	CCCCCCNC(=O)n1cc(F)c(=O)n(C)c1=O	EC50 [3]: 22 µM
0.016	CCCCCCNC(=O)n1cc(F)c(=O)n(C(=O)OCC(C)C)c1=O	
0.02	CCCCCCNC(=O)n1cc(F)c(=O)n(C(=O)c2ccccc2)c1=O	
0.021	CCCCCCNC(=O)n1cc(F)c(=O)n(C(=O)C(C)C)c1=O	
1.46	CCCCCCNC(=O)n1cc(C)c(=O)[nH]c1=O	
2.1	CCCCCNC(=O)n1ccc(=O)[nH]c1=O	
0.018	CCCCCCNC(=O)n1cc(F)c(=O)n(CC)c1=O	
0.007	CCCCCCNC(=O)n1cc(F)c(=O)n(C(=O)OC)c1=O	
0.325	CCCCCCCNC(=O)n1ccc(=O)[nH]c1=O	
0.283	CCCCCCCCNC(=O)n1ccc(=O)[nH]c1=O	EC50 [3]: 20 µM
0.464	CCCCCCCCCNC(=O)n1ccc(=O)[nH]c1=O	
